Screening results deposited in PubChem BioAssay by Broad Institute.
PfHsp90 yeast 2 – growth inhibition of PfHsp90-expressing yeast, primary screen, antimalarial PfHsp90 inhibitor project, S. cerevisiae, BacTiter-Glo luminescence, single point, set 2; BacTiter-Glo ATP, 48 h; yeast lacking PDR1 and PDR3 efflux regulators; inhibition, % at 9.4 µM; actives 0.32% (n = 310,000); AID 504621, 2011;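 active means every replicate shows inhibition above about 80%, whatever the replicate mean, limit read from the data; inconclusive means mean inhibition reaches the set limit but some replicate falls short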;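 further: 0% = DMSO neutral controls and 100% = 20 µM radicicol positive controls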
FN deposition inh – inhibitors of fibronectin matrix deposition, primary screen, AH1F cells, Alexa488-fibronectin fluorescence, plate reader; AH1F fibroblasts, overnight; inhibition, % at 12.6 µM; actives 0.086% (n = 350,000);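 active means mean inhibition across replicates of 30% or more, regardless of how many single replicates reach that level; inconclusive means mean under 30% yet at least half of replicates reach 30%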;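 further: positive control wells lacked labelled fibronectin entirely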
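Assay system: AH1F fibroblasts assembling fluorescent fibronectin matrix; Amount: 10000 AH1F cells per well; Buffer or medium: DMEM, 2% serum; Probe or stimulus: Alexa488-fibronectin, 24 nM final in well; Doses: single compound dose, delivered by pin transfer; Incubation: 1 h adhesion, overnight exposure; Measured by: fluorescence 485/525 nm; Read-out: fibronectin deposition inhibition.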
SKKanGAS inh – S. pyogenes SKKanGAS growth inhibitors in kanamycin, primary screen, streptokinase expression inhibitor project, SKKanGAS strain, BacTiter-Glo luminescence; 6 h; inhibition, % at 7.5 µM; actives 1.3% (n = 300,000);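 active means mean replicate score, as percent of positive control median, at least 50; inconclusive means mean below 50 but one replicate at or above 50; inactive means mean and every replicate below 50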;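 further: strain carries kanamycin resistance gene driven by streptokinase promoter and grows in 40 µg/ml kanamycin; loss of luminescence reflects streptokinase promoter inhibition or plain growth inhibition; 0% = median of DMSO wells and 100% = positive control at its reference dose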
CSC inhib – cancer stem cell viability inhibitors, primary screen, luminescence; cancer stem cell-like cells viability; inhibition, % at 7.5 µM; actives 1.1% (n = 300,000); AID 2717, 2010; in the data active means inhibition above about 75%; inconclusive means no clear call, values can overlap the other calls; tested in HMLE shEcad cells
Rtt109 Vps75 – inhibitors of C. albicans Rtt109/Vps75 HAT, primary screen, biochemical, ThioGlo CoA-SH fluorescence, plate reader; inhibition, % at 34.9 µM; actives 0.16% (n = 330,000); AID 540336, 2011; Histone acetyltransferase RTT109 (Candida albicans (strain SC5314 / ATCC MYA-2876)), …; purified Rtt109/Vps75, 4 h;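 active means inhibition of at least 50% in every replicate; inconclusive means best replicate reaches 50% inhibition but some replicates fall short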
Target sequence (Q5AAJ8 whole entry, looked up): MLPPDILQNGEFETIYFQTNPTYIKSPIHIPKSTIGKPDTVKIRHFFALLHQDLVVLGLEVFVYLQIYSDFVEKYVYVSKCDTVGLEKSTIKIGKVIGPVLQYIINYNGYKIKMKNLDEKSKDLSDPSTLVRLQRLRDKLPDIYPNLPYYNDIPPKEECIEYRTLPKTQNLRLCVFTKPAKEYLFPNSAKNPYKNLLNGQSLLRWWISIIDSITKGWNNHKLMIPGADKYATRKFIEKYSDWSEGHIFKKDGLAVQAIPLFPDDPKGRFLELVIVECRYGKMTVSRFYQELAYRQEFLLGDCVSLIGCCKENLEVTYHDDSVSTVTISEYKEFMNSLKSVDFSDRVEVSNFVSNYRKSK
PglD DTNB – C. jejuni PglD acetyltransferase inhibitors, primary screen, biochemical, DTNB colorimetric, single point; AID 602405, 2012; inhibition, % at 12.5 µM; actives 0.098% (n = 360,000); UDP-N-acetylbacillosamine N-acetyltransferase PglD (Campylobacter jejuni); purified PglD enzyme, DTNB colorimetric CoA detection; in the data active means inhibition above about 16%, passing the limit was not always enough; inconclusive means no clear call, values can overlap the other calls
* hit, by the source's call. Only some compounds are listed: those with a hit (about 1.7% of all), similar ones and a draw of the others.

How did C[C@H](CO)N1C[C@H](C)[C@H](CN(C)C(=O)Nc2cccc3ccccc23)OCCCC[C@H](C)Oc2ccc(NC(=O)c3ccncc3)cc2C1=O do in these assays?
PglD DTNB: 1

What do the screens show for `CCC(=O)NC(c1ccco1)c1cc(Cl)c2cccnc2c1O` (stereo not drawn)?
PfHsp90 yeast 2: 52; FN deposition inh: 1; SKKanGAS inh: -6; CSC inhib: -10; Rtt109 Vps75: 0

What do the screens show for `COCCNC(=O)[C@@H]1[C@@H](CO)[C@@H]2Cn3c(ccc(-c4cccc(F)c4)c3=O)[C@H]1N2C(=O)NC(C)C`?
PglD DTNB: 2

Results for CCn1c(=O)c(C(=O)NNC(=O)c2ccccc2Cl)c(O)c2ccccc21 ?
PfHsp90 yeast 2: -48; FN deposition inh: -10; SKKanGAS inh: 58*; Rtt109 Vps75: -2; PglD DTNB: 2

Results for CC(=O)NC[C@H]1[C@H](c2ccc(C3=CCCCC3)cc2)[C@H](CO)N1C(=O)NC(C)C ?
FN deposition inh: -3; PglD DTNB: -2

What do the screens show for `O=C(N/C=N/OCc1ccc(Cl)cc1Cl)NOCc1ncc(C(F)(F)F)cc1Cl`?
PfHsp90 yeast 2: -39; SKKanGAS inh: 25; CSC inhib: 124*; Rtt109 Vps75: -7; PglD DTNB: -5

What do the screens show for `Cc1ccc(S(=O)(=O)/N=C2/C=C(Sc3ncn[nH]3)C(=O)c3ccccc32)c(C)c1`?
CSC inhib: 103*

What do the screens show for `O=C(COc1ccc2ccccc2c1)NNC(=O)Cc1ccccc1`?
PfHsp90 yeast 2: 27; FN deposition inh: 2; SKKanGAS inh: 1; CSC inhib: 4; Rtt109 Vps75: -3; PglD DTNB: 0

What do the screens show for `CCOc1ccc(NC(=S)N=Nc2c(O)[nH]c3ccccc23)cc1`?
PfHsp90 yeast 2: -14; SKKanGAS inh: 101*; CSC inhib: -18; Rtt109 Vps75: 3

Results for Cc1ccc(S(=O)(=O)/N=C2\C=C(Nc3cccc(C(=O)O)c3)C(=O)c3ccccc32)cc1 ?
PfHsp90 yeast 2: 23; FN deposition inh: 3; SKKanGAS inh: 87*; Rtt109 Vps75: 11; PglD DTNB: 6

Results for O=C(NC(=S)NNC(=O)[C@H]1C[C@@H]1c1ccccc1)c1cccc(F)c1 ?
PfHsp90 yeast 2: -1; FN deposition inh: 6; SKKanGAS inh: 99*; CSC inhib: 18; Rtt109 Vps75: -3; PglD DTNB: 3

How did O=C(O)c1ccc(N/N=C/c2ccc(-c3ccc(Cl)cc3Cl)o2)cc1 do in these assays?
PfHsp90 yeast 2: -68; FN deposition inh: -4; SKKanGAS inh: 84*; CSC inhib: 44; Rtt109 Vps75: 3

What do the screens show for `CCC(=O)N(C)C[C@@H]1Oc2ncc(C#Cc3ccncc3)cc2C(=O)N([C@H](C)CO)C[C@@H]1C`?
FN deposition inh: -3; PglD DTNB: -2

Results for CCNC(=S)N1CCN(c2ccccn2)CC1 ?
PfHsp90 yeast 2: 3; FN deposition inh: -17; SKKanGAS inh: -2; Rtt109 Vps75: 8

What do the screens show for `O=C(Nc1nnc(SCc2ccc(F)cc2)s1)c1ccccn1`?
PfHsp90 yeast 2: 101*; FN deposition inh: 9; SKKanGAS inh: 63*; Rtt109 Vps75: -1

How did Clc1ccc(/C(Cc2nc3ccccc3[nH]2)=N\Nc2ccccc2)cc1 do in these assays?
PfHsp90 yeast 2: -30; FN deposition inh: -14; SKKanGAS inh: 90*; CSC inhib: 12

How did CN1C(=O)/C(=C\c2cc(N=Nc3ccccc3)ccc2O)SC1=S do in these assays?
PfHsp90 yeast 2: 25; SKKanGAS inh: 83*; CSC inhib: 0; Rtt109 Vps75: 1; PglD DTNB: 0
